This is a sample that favours compounds with a hit; in the whole collection about 7.2% have one here.
M1 antag – M1 muscarinic receptor (rat) antagonism | actives 3.4% (n = 64,000) | B-score at 10 µM | CHO-M1 cells, Fluo-4 calcium, ACh EC80 antagonist mode; hits give low values | P08482 | AID 628;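 active = calcium fluorescence response, raw or row-and-column corrected B-score, differing from the plate sample mean either way at a set confidence level, mostly lower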
Target sequence (P08482 whole entry, looked up): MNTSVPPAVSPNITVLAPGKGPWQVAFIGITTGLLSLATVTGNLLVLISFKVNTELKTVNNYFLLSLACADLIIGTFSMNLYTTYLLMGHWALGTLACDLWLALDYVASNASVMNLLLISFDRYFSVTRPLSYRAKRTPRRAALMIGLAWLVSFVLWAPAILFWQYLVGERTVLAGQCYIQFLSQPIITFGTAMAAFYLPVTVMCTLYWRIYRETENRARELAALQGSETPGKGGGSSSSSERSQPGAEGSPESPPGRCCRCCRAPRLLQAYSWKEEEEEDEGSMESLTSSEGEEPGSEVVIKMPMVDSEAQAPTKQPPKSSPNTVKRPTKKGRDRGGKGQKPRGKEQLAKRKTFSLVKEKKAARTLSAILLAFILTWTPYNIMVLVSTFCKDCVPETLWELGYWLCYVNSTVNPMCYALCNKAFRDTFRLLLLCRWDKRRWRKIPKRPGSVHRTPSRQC
M1 ag – M1 muscarinic receptor agonism | actives 3% (n = 64,000) | CHO-M1 cells, Fluo-4 calcium fluorescence, agonist mode; hits give high values | B-score at 10 µM;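 active = fluorescence rise, raw or as B-score row- and column-corrected plate score, outside the 99.7% band of its plate's samples, either direction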
HEK293 NFkB inh – inhibitors of the PMA/ionomycin-induced NF-kB reporter in HEK293 cells; inhibition, % at 3 µM; HEK-293 NF-kB luciferase reporter, luminescence; actives 0.21% (n = 62,000);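 active = inhibition above the mean of all tested compounds plus 3 SD, cut at about 40% in these data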;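 note: 0% = stimulated DMSO wells and 100% = 10 µM reference inhibitor 5653914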
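Reagent: PMA plus ionomycin mix as NF-kB-activating stimulus. Assay system: NF-kB luciferase reporter HEK-293 cells. Technique: luminescence from luciferase substrate reagent. Incubation: 1 h compound pre-incubation, 16 h PMA/ionomycin at 37 °C. Benchmarks: DMSO only as uninhibited control, 10 µM reference inhibitor as full inhibition. Repeats: tested once.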
BAP1 inh – blocks human BAP1 ubiquitin-AMC hydrolysis. Q92560. recombinant BAP1, Ub-AMC hydrolysis fluorescence kinetic; hits give low values. calls only at 20 µM. actives 0.48% (n = 72,000);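 active = activity remaining at or below 50% of control, provided the compound also passes the data quality filters; inactive = the rest, including low values that fail the filters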;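 note: 100% = DMSO wells rate and 0% = substrate alone blank rate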
D1 allo mod – D1 dopamine receptor (human) allosteric modulation. B-score at 10 µM. HEK293 D1, CRE-luciferase, dopamine EC30 potentiation; actives deviate in either direction. actives 5.9% (n = 58,000);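 active = luminescence count or its row- and column-corrected plate score outside the 99.7% band of the plate's sample wells, on either side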
hDAT+cocaine – modulates human dopamine transporter uptake under cocaine; Q01959; LLC-PK1 hDAT cells, [14C]-dopamine uptake with cocaine IC80; actives deviate in either direction; B-score at 10 µM; actives 1.3% (n = 110,000); AID 449768;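 active = Z score or B-score, a plate-position-corrected score, falls beyond the plate's 99.7% confidence bounds, in either direction; inactive = both scores lie inside the 99.7% bounds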;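 note: scored against the spread of the other compound wells on the same plate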
D1 PAM confirm – confirmation of human D1 dopamine receptor allosteric modulators; shares compounds with D1 allo mod; HEK293 D1 CRE-luciferase, dopamine EC30 potentiation; hits give high values; luminescence at 10 µM; actives 88% (n = 2,200); AID 642;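 active = luminescence in either of two replicates above the same-plate mean plus 3 SD of the low-dose dopamine control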
D1 ag no DA – secondary test of D1 modulators: activity without dopamine. AID 646. shares compounds with D1 allo mod. actives 0.8% (n = 1,900). HEK293 D1 CRE-luciferase, luminescence, no dopamine; hits give high values. luminescence at 10 µM; in the data active = luminescence above about 3900
Isoprot counter – alters isoproterenol CRE-luciferase response in HEK293 cells | calls only at 10 µM | HEK293 D1 CRE-luciferase, isoproterenol EC30 counter-screen | actives 63% (n = 2,200) | AID 647 | shares compounds with D1 allo mod;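 active = luminescence in either replicate above plate mean of wells with a partly effective reference agonist dose plus 3 SD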;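 note: isoproterenol raises cAMP through native beta-adrenoceptor Gs so signal bypasses D1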
* hit, by the source's call.

`COC(=O)/C(=C1/Oc2cc3c(cc2S1)OCO3)C(F)(F)F` gave M1 antag -0.491, M1 ag 0.0656, HEK293 NFkB inh 5.8, BAP1 inh inactive, D1 allo mod 3.37*, hDAT+cocaine 0.42, D1 PAM confirm 11868*, D1 ag no DA 1480 and Isoprot counter inactive.
CCC(=O)Nc1cc2c(cc1C(=O)CC)OCCO2 was read as M1 antag -2.03, M1 ag 0.379, HEK293 NFkB inh 15.2, D1 allo mod 13.6*, hDAT+cocaine -2.52, D1 PAM confirm 12916*, D1 ag no DA 1684 and Isoprot counter active.
`CCC[C@@H]1CCCO[C@@](C(=O)NCc2ccccn2)(C(F)(F)F)C1` gave hDAT+cocaine -0.117.
For c1ccc(N(c2ccccc2)c2nc(N3CCCC3)nc(-n3ccnc3)n2)cc1 the results were M1 antag 0.571, M1 ag -0.288, HEK293 NFkB inh -5.4, BAP1 inh inactive and D1 allo mod -0.229.
COc1cccc(C(=O)N2CCN(C(=O)c3cccs3)CC2)c1OC was read as M1 antag 0.414, M1 ag -0.161, HEK293 NFkB inh 8.7, BAP1 inh inactive, D1 allo mod -0.206 and hDAT+cocaine 0.0356.
For N#Cc1ccc(-c2ccco2)nc1SCc1ccccc1 the results were HEK293 NFkB inh 15.2, BAP1 inh inactive, D1 allo mod 3.07*, hDAT+cocaine -0.616, D1 PAM confirm 17912*, D1 ag no DA 1576 and Isoprot counter inactive.
For COc1cc(-c2nc3cnccn3c2Nc2ccc(C)cc2)ccc1O the results were hDAT+cocaine 1.62.
For Brc1cnc(N2CCOCC2)nc1N1CCCCC1 the results were M1 antag 0.0473, M1 ag 0.483, HEK293 NFkB inh 9.9, BAP1 inh inactive, D1 allo mod 0.994 and hDAT+cocaine -0.137.
`O=C(Nc1nc2ccccc2n1CCOc1ccc(Cl)cc1)c1ccco1` gave M1 antag 0.357, M1 ag -0.499, HEK293 NFkB inh 6.1, BAP1 inh inactive, D1 allo mod -0.098 and hDAT+cocaine -0.697.
For CCn1cc(C(=O)OCc2ccccc2)c(=O)c2ccc(C)nc21 the results were M1 antag -0.0968, M1 ag 1.21, HEK293 NFkB inh 9.3, BAP1 inh inactive, D1 allo mod 5.85*, hDAT+cocaine 1.26, D1 PAM confirm 9156*, D1 ag no DA 1600 and Isoprot counter inactive.
Screening CCOC(=O)C1=C(c2ccccc2)OC(N)=C(C#N)C1c1ccc(Cl)s1 (centres undefined) returned hDAT+cocaine 1.25.
`CCn1cc(C(=O)OCc2cccc(Br)c2)c(=O)c2ccc(C)nc21` gave M1 antag -0.806, M1 ag 0.424, HEK293 NFkB inh 10.9, BAP1 inh inactive, D1 allo mod 6.6*, hDAT+cocaine 1.06, D1 PAM confirm 14972*, D1 ag no DA 1524 and Isoprot counter active.
`Cc1cc2ccccc2c(=O)n1CC(=O)NCC(=O)N1CCN(c2ccccc2F)CC1` gave M1 antag -0.151, M1 ag 0.471, HEK293 NFkB inh 16.2, BAP1 inh inactive, D1 allo mod 3.43*, hDAT+cocaine -0.243, D1 PAM confirm 7784, D1 ag no DA 1604 and Isoprot counter inactive.
Screening COc1ccc2c(c1)-c1cc(Cl)ccc1S(=O)(=O)N2S(=O)(=O)c1ccc2ccccc2c1 returned BAP1 inh inactive.
`O=C1c2ccccc2C(Nc2ccc3c(c2)OCO3)N1Cc1ccco1` (centres undefined) gave M1 antag -1.16, M1 ag 0.274, HEK293 NFkB inh 10.2, BAP1 inh inactive, D1 allo mod 7.62*, hDAT+cocaine 0.152, D1 PAM confirm 12600*, D1 ag no DA 1504 and Isoprot counter active.
Screening COc1cc2c(cc1OC)CN(C(=O)c1cccs1)CC2 returned M1 antag -0.907, M1 ag -0.00227, HEK293 NFkB inh 13.5, BAP1 inh inactive, D1 allo mod 5.12*, hDAT+cocaine 0.339, D1 PAM confirm 8784*, D1 ag no DA 1504 and Isoprot counter active.
Screening N#CC1=C(N)SC2(CCCCC2)SC1c1ccccc1 (centres undefined) returned M1 antag -2.41, M1 ag -0.204, HEK293 NFkB inh 6.6, BAP1 inh inactive, D1 allo mod 3.17*, hDAT+cocaine -0.558, D1 PAM confirm 6560* and Isoprot counter active.
CCOC(=O)C(C)OC(=O)c1ccc([N+](=O)[O-])cc1Cl (centres undefined) was read as BAP1 inh inactive.
Screening Cc1cc2nnc(SCc3ccccc3F)n2c2ccccc12 returned BAP1 inh inactive.
`CCOC(=O)c1cc(CC)sc1NC(=O)COC` gave M1 antag -1.64, M1 ag -0.674, HEK293 NFkB inh 6.1, BAP1 inh inactive, D1 allo mod 11.9*, hDAT+cocaine -0.448, D1 PAM confirm 17728*, D1 ag no DA 1632 and Isoprot counter active.
For CCNc1nc(C)cc(COC)c1C#N the results were M1 antag -0.241, M1 ag -0.0287, HEK293 NFkB inh 16.1, D1 allo mod 4.75*, hDAT+cocaine -0.87, D1 PAM confirm 10012* and Isoprot counter active.
Screening Cc1cc(C)c(-c2csc(NC(=O)c3ccc(S(=O)(=O)N4CCc5ccccc54)cc3)n2)c(C)c1 returned BAP1 inh inactive.
CNc1nc(OC)nc(N2CCOCC2)n1 was read as M1 antag 0.24, M1 ag -0.0501, HEK293 NFkB inh 13.4, BAP1 inh inactive, D1 allo mod 6*, hDAT+cocaine 0.573, D1 PAM confirm 19816*, D1 ag no DA 1956 and Isoprot counter active.
Screening CCc1noc2c1/C(=N\O)CC(c1ccccc1)C2 (centres undefined) returned M1 antag -0.0557, M1 ag 0.188, HEK293 NFkB inh -0.5, BAP1 inh inactive, D1 allo mod 17.2*, hDAT+cocaine -0.236, D1 PAM confirm 25792*, D1 ag no DA 1744 and Isoprot counter active.
Screening CCOc1ccc(-c2nnn(CC(=O)c3ccc4c(c3)OCCO4)n2)cc1OCC returned M1 antag -1.6, M1 ag -0.0707, HEK293 NFkB inh 8.3, BAP1 inh inactive, D1 allo mod 9.26*, hDAT+cocaine -1.21, D1 PAM confirm 18056*, D1 ag no DA 1596 and Isoprot counter active.
For C(=Cc1ccccc1)CN1CCN(C2c3ccccc3-c3ccccc32)CC1 the results were BAP1 inh inactive.

Assay outcomes as filed in PubChem BioAssay.
